Assay results from the array DNA melting data of Ke et al. (doi:10.1101/2024.01.08.574731).

Assays:
[1] = folding enthalpy; higher = less favourable; fluorescence melt of hairpins on a sequencing array, two-state fit; settings: sodium 0.088 M
In short: (§1)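 Library hairpins on a sequenced MiSeq flow cell carried annealed Cy3 and quencher oligos, and their Cy3 fluorescence was imaged in 50 mM Na-HEPES pH 8.0 with 25 mM NaCl, in 2.5 °C steps up to 60 °C. Signals were normalised to Cy3 before quenching and to control constructs. Melting temperature and folding enthalpy were obtained from bootstrapped two-state fits, combined by inverse-variance weighting across four replicates, and the fitted temperatures were then raised by 9.35 °C to match UV melts.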

[2] = melting temperature; fluorescence melt of hairpins on a sequencing array, two-state fit, raised by 9.35 °C to match UV melts; settings: sodium 0.088 M
In short: as §1

Sequence | folding enthalpy [1] | Tm [2]
GGAGCCGGAAACAGCTCC (((((.(....).))))) | -27.7 kcal/mol | 51.3 °C
GTCGAGGGAAACTTCGGC (.(((.(....).))).) | -24.6 kcal/mol | 36.4 °C
GTTGGGGGAAACCCCAGC (.(((((....))))).) | -17.3 kcal/mol | 49.8 °C
GTTCCCACGAAAGTGAAC (((..(((....)))))) | -10 kcal/mol | 25.7 °C
GGCAAACGAAAGTTGGCC (((.(((....))).))) | -43.9 kcal/mol | 60.2 °C
GATCGCCATCGCGATC ((((((....)))))) | -31.5 kcal/mol | 65 °C
GATCCGACATCGGATC ((((((....)))))) | -46.8 kcal/mol | 55.8 °C
GGAAAACGAAAGTTGTCC (((.(((....))).))) | -26.1 kcal/mol | 44.6 °C
GATCCCCCCTGGGATC ((((((....)))))) | -39.1 kcal/mol | 58.4 °C
GCGTCCGAACGC ((((....)))) | -21.8 kcal/mol | 53.2 °C
TACGAGAAATCGTA (((((....))))) | -14.9 kcal/mol | 37.5 °C
GATCTCCGTCGAGATC ((((((....)))))) | -41.3 kcal/mol | 51 °C
GACGCAGCGAAAGCTGTC (((..(((....)))))) | -7.32 kcal/mol | 33.5 °C
GTACGCGGAAACACGCAC ((.((.(....).)).)) | -12.6 kcal/mol | 31.1 °C
GGGCCATCGAAAGATCCC (((..(((....)))))) | -16.4 kcal/mol | 31.6 °C
GTTTGACCGAAAGGTAAC (((..(((....)))))) | -11.6 kcal/mol | 32.4 °C
GATCTGCATCAGATC ((((((...)))))) | -30.6 kcal/mol | 47.8 °C
GCTCCCGAAAGGGGAAGC ((((((....)))..))) | -19.2 kcal/mol | 50 °C
GCGACGCGAAAGCATTGC ((.(.((....)).).)) | -19.2 kcal/mol | 40.5 °C
GCGACAGGAAACTGTTGC ((.((((....)))).)) | -34.4 kcal/mol | 54.9 °C
GAGTAAGGAAACCTACTC (((((.(....).))))) | -26.6 kcal/mol | 33.2 °C
GCTCTAGGAAACTAGAAC (.(((((....))))).) | -14.2 kcal/mol | 29.7 °C
GTCGTCGCGAAAGCGGAC (((..(((....)))))) | -10.6 kcal/mol | 46.5 °C

Sequence | folding enthalpy [1] | Tm [2]
GTAGGCGAAAGCCCTAC ((((((....))).))) | -14.8 kcal/mol | 47.7 °C
GTACACCGAAAGGTTTAC (((.(((....))).))) | -30.6 kcal/mol | 42 °C
GTAGTTCGAAAGAATTAC (((.(((....))).))) | -26.8 kcal/mol | 42.4 °C
GCTGCCGAAAGGCCCAGC ((((((....)))..))) | -12.2 kcal/mol | 35.8 °C
GGTACAGGAAACTGTGTC (..((((....))))..) | -17.6 kcal/mol | 28.9 °C
GGGAGTCGAAAGACACCC (((.(((....))).))) | -30 kcal/mol | 56.9 °C
GATCGCGGAAACGCAATC (((.(((....))).))) | -22.6 kcal/mol | 41.3 °C
GTATCCGAAAGGAACTAC ((((((....)))..))) | -14.3 kcal/mol | 33.4 °C
GGCTCCGGAAACGGGGCC (((.(((....))).))) | -50.7 kcal/mol | 67.5 °C
GCTCTACGAAAGTAAGC (((.(((....)))))) | -18.8 kcal/mol | 38.7 °C
GTCACCGAAAGGTGGGAC ((((((....)))..))) | -9.56 kcal/mol | 39 °C
GATCGGACCCCCGATC ((((((....)))))) | -32.9 kcal/mol | 54.7 °C
GCTGGTGGAAACACTAGC (((.(((....))).))) | -40.8 kcal/mol | 51.3 °C
GTTGAGGAAACTCAAC ((((((....)))))) | -32.2 kcal/mol | 53.4 °C
GTTGTACGAAAGTATAAC (((.(((....))).))) | -26.9 kcal/mol | 47.6 °C
GATGAGCCGAAAGGCATC (((..(((....)))))) | -10.2 kcal/mol | 33.5 °C
GGTGGCGAAAGCCCCACC ((((((....)))..))) | -11.1 kcal/mol | 49.8 °C
GTTCAAGGAAACTTGAGC (.(((((....))))).) | -22.5 kcal/mol | 40.1 °C
CGGACGGAAACGTAACCG ((((((....)))..))) | -28.7 kcal/mol | 36.1 °C
GAGGGTGGAAACACTCTC (((.(((....))).))) | -29.9 kcal/mol | 52.3 °C
GCGCGGCGAAAGCAACGC (((..((....))..))) | -15.8 kcal/mol | 60 °C
GCGTAAGAAATTACGC ((((((....)))))) | -40.4 kcal/mol | 55.3 °C
GTTGTGGGAAACCACGAC ((.((((....)))).)) | -30.8 kcal/mol | 52.7 °C

Sequence | folding enthalpy [1] | Tm [2]
GCGAGAGTTCGC ((((....)))) | -16.3 kcal/mol | 47.5 °C
GACCCTGGAAACAGGGTC (((((((....))))))) | -36.9 kcal/mol | 67.7 °C
GTCGTTGGAAACGATGAC (((.(.(....).).))) | -13.5 kcal/mol | 49 °C
GCGAGCTTTCGC ((((....)))) | -19.3 kcal/mol | 50.5 °C
GATCATGGCAATGATC ((((((....)))))) | -41.9 kcal/mol | 56.7 °C
GGGTACTCGAAAGAGCCC (((..(((....)))))) | -19.6 kcal/mol | 39.6 °C
GATCGGTTCGCCGATC ((((((....)))))) | -45 kcal/mol | 61.4 °C
GAGTGCGAAAGCAGGCTC ((((((....)))..))) | -16.7 kcal/mol | 48.3 °C
GGCCAGGGAAACCTGGTC (.(((((....))))).) | -33.5 kcal/mol | 57.6 °C
GTATTGGGAAACCAGTAC (((.(((....))).))) | -27.3 kcal/mol | 40 °C
GGTGCTGCGAAAGCAACC (((..(((....)))))) | -14.4 kcal/mol | 43.8 °C
GACGGTGGAAACGCTGTC (((.(.(....).).))) | -22.2 kcal/mol | 40.9 °C
GGATAGGAAACTATCC ((((((....)))))) | -30.5 kcal/mol | 51.4 °C
GACAACGAAAGTTCAGTC ((((((....)))..))) | -14.7 kcal/mol | 27.6 °C
GTCAAGCGAAAGCTCGAC (((.(((....))).))) | -30.3 kcal/mol | 49.7 °C
GGAACCGAAAGGTGTTCC ((((((....)))..))) | -17.6 kcal/mol | 40.5 °C
GATCTGGGAAACTAGATC (((((.(....).))))) | -32.2 kcal/mol | 42.4 °C
GTGCGTGGAAACACGCGC (.(((((....))))).) | -18 kcal/mol | 65.9 °C
GCGTCGCGAAAGCCACGC ((((.((....)).)))) | -31.1 kcal/mol | 64 °C
GCGCAAGGAAACTCACGC (((..((....))..))) | -15 kcal/mol | 28.4 °C
GATCAGTCCCCTGATC ((((((....)))))) | -35.7 kcal/mol | 49.3 °C
GATCTACGAGTAGATC ((((((....)))))) | -37.8 kcal/mol | 52.3 °C
GCCCGGCGAAAGCCCGGC (((.(((....))).))) | -17.1 kcal/mol | 60.5 °C

Sequence | folding enthalpy [1] | Tm [2]
GGCAAGCCGAAAGGCGCC (((..(((....)))))) | -14.4 kcal/mol | 59.8 °C
GCCCGGGGAAACCTGGGC ((((.((....)).)))) | -52.3 kcal/mol | 62.3 °C
GATCAATCGTTGATC ((((((...)))))) | -26.8 kcal/mol | 40.4 °C
GATCATGGGATGATC ((((((...)))))) | -30.7 kcal/mol | 44.6 °C
GATCTCATAGGAGATC ((((((....)))))) | -38.1 kcal/mol | 51.2 °C
GCAACTCGAAAGAGTGC (((.(((....)))))) | -33.5 kcal/mol | 55.8 °C
GAGTAAGGAAACTCACTC ((((.((....)).)))) | -14.8 kcal/mol | 24.8 °C
GATCAATTATTTGATC ((((((....)))))) | -38.9 kcal/mol | 45.8 °C
GCACAAGGAAACCTGTGC (((((.(....).))))) | -34 kcal/mol | 50.5 °C
GATCCCCATGGGATC ((((((...)))))) | -37.5 kcal/mol | 63 °C
GGCAGCGAAAGCTCCGCC ((((((....)))..))) | -19.2 kcal/mol | 56 °C
GTGCGTGGAAACACGTAC ((.((((....)))).)) | -32.8 kcal/mol | 56.1 °C
GATCCCAGATGGGATC ((((((....)))))) | -34.1 kcal/mol | 57.6 °C
GATCGGAGTCCCGATC ((((((....)))))) | -33.8 kcal/mol | 55.3 °C
GTGGGTGGAAACACTCGC (.(.(((....))).).) | -24.7 kcal/mol | 42 °C
GATGCCGAAAGGCCAATC ((((((....)))..))) | -8.85 kcal/mol | 29.4 °C
GCGGTGCGAAAGCTACGC (((..((....))..))) | -33.5 kcal/mol | 63.9 °C
GCGTATAAACGC ((((....)))) | -19.7 kcal/mol | 50.4 °C
CGCGCCGGAAACGGGCG (((.(((....)))))) | -26.4 kcal/mol | 60.4 °C
GTGCTCGAAAGAGTCCAC ((((((....)))..))) | -13.1 kcal/mol | 31.8 °C
GCTAACGAAAGTTATAGC ((((((....)))..))) | -24.2 kcal/mol | 36 °C
GAGAAGACGAAAGTCCTC (((..(((....)))))) | -13.2 kcal/mol | 31.4 °C
GTATGCGAAAGCAATTAC ((((((....)))..))) | -10.7 kcal/mol | 28.2 °C
